Measured values as given in ChEMBL document CHEMBL1153376, “Lipophilic lysine-spermine conjugates are potent polyamine transport inhibitors for use in combination with a polyamine biosynthesis inhibitor” (J Med Chem, 2009).
pIC50, pKi: −log10 of the molar value. Calls of active or inactive are those of the source. The rule behind the calls is not given here.

Columns and labels:
MDA-MB-231 [1] = assay: Inhibition of [2,9-3H]spermidine uptake in human MDA-MB-231 cells after 15 mins by Lineweaver-Burke plot analysis; type: functional, cell-based
Method in brief: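 Cells then washed three times in cold PBS and lysed in 0.1% SDS, and lysates scintillation-counted. Four substrate concentrations (0.3–3 µM) and five inhibitor concentrations (0.01–1.0 µM) plus control. Ki from slopes of Lineweaver-Burke plots against inhibitor concentration (Ki = y-intercept/slope).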

[2] = target: T1, Ornithine decarboxylase (Homo sapiens) (UniProt P11926); assay: Inhibition of ornithine decarboxylase activity in human SK-MEL cells at 10 uM after 24 hrs relative to control; type: cell-based; design: scale not given: the % may be the effect or the level left
T1 sequence (whole entry): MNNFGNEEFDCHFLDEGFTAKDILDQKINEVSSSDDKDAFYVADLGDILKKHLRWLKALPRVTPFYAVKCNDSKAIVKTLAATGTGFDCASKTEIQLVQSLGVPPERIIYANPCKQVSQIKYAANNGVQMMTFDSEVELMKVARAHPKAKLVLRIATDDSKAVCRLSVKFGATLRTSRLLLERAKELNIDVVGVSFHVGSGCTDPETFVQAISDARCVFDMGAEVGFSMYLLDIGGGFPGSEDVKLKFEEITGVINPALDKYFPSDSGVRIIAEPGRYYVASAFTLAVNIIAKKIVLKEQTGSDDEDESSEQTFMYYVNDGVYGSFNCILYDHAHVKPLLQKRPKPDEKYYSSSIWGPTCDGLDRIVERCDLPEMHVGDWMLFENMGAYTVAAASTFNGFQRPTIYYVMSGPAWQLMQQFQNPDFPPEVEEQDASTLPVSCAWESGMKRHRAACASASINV
Method in brief: (§1)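 SK-Mel human melanoma cells exposed to 10 µM agent alone for 24 h. Enzyme activity (ODC; SSAT) measured and expressed as % of untreated control.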

[3] = target: Diamine acetyltransferase 1 (Homo sapiens) (UniProt P21673); assay: Inhibition of spermidine/spermine N1-acetyltransferase activity in human SK-MEL cells at 10 uM after 24 hrs relative to control; type: cell-based; design: scale not given: the % may be the effect or the level left; method in brief: as §1
Mus musculus [4] = assay: Antitumor activity against 7,12-dimethylbenz(alpha)anthracene-induced squamous cell carcinoma in FVB/N transgenic mouse model expressing K6/ODC gene assessed as tumor growth inhibition at 0.5 mg/kg, ip administered twice daily after 4 weeks; type: functional, organism-based; design: dose 0.5 mg/kg
MDA-MB-231 [5] = assay: Cytotoxicity against human MDA-MB-231 cells after 6 days by MTS/PMS dye assay; conditions: MDA-MB-231, 144 h
Mus musculus [6] = species on record: Mus musculus; assay: Antitumor activity against 7,12-dimethylbenz(alpha)anthracene-induced squamous cell carcinoma in FVB/N transgenic mouse model expressing K6/ODC gene assessed as tumor growth inhibition after 4 weeks; type: functional, organism-based

Sequence of Diamine acetyltransferase 1 (Homo sapiens) (P21673 whole entry): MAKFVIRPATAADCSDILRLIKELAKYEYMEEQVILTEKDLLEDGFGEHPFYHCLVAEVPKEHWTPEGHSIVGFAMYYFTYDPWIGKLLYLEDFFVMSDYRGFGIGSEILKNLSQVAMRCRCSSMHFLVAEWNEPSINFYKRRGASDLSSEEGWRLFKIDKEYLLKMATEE

Compound	pKi (MDA-MB-231 [1])	Activity [2]	Activity [3]	Activity (Mus musculus [4])	pIC50 (MDA-MB-231 [5])	Activity (Mus musculus [6])
CCCCCCCCCCCCCCCC(=O)NCCCC[C@H](N)C(=O)NCCCNCCCCNCCCN	8.12	46%	40%	–	–	–
CCCCCCCCCCCCCCCC(=O)NCCCC[C@@H](N)C(=O)NCCCNCCCCNCCCN [AMXT-1501]	7.98	–	–	Active	4.24	–
CCCCCCCC(=O)NCCCC[C@H](N)C(=O)NCCCNCCCCNCCCN	–	110%	40%	–	–	–
NCCCC(N)(C(=O)O)C(F)F (centres undefined)	–	–	–	–	–	Active
